pIC50: −log10 of the molar value.
Molecular target: LL-diaminopimelate aminotransferase, chloroplastic (Arabidopsis thaliana, UniProt Q93ZN9)
Assay: Inhibition of Arabidopsis thaliana LL-DAP-AT expressed in Escherichia coli by aminobenzaldehyde-based assay
Outline: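 Recombinant C-terminal His6-tagged enzyme in 1 mL cells at 0.0043 mg/mL final. Final substrates: 8.5 mM 2-oxoglutarate, 7 mM 2-aminobenzaldehyde, 2.0 mM LL-DAP (racemic DAP), in 100 mM HEPES-KOH pH 7.6. Inhibitor in DMSO at 200, 100, 50, 25, 10 and 5 µM final. A440 read every 2 min for 200 min. Initial slopes compared with the DMSO control gave percentage inhibition, from which IC50 was calculated.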

LL-diaminopimelate aminotransferase, chloroplastic, sequence (Q93ZN9 whole entry): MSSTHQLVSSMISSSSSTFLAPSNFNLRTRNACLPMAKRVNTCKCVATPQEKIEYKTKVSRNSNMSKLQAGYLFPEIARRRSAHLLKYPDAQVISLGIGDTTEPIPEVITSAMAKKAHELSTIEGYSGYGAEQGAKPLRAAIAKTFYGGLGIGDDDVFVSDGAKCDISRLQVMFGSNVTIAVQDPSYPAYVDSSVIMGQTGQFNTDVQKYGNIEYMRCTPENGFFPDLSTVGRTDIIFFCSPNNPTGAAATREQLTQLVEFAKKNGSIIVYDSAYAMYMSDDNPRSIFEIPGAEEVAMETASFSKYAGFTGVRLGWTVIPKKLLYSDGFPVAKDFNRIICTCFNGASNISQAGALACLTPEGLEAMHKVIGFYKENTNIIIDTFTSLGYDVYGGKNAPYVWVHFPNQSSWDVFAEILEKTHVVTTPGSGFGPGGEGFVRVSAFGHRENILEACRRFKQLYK

## NC(N=NCc1ccc(-c2cccc([N+](=O)[O-])c2)o1)=N[N+](=O)[O-] [N'-nitro-2-((5-(3-nitrophenyl)furan-2-yl)methylene)hydrazinecarboximidamide]
  pIC50: < 3.70
